Results as given in ChEMBL document CHEMBL1268869, “Structural optimization and biological evaluation of substituted bisphenol A derivatives as beta-amyloid peptide aggregation inhibitors” (J Med Chem, 2010).
Calls of active or inactive are those of the source. The rule behind the calls is not given here.

How the values were obtained:
[1] = Inhibition of amyloid beta (1-42) aggregation by thioflavin T fluorescence method
How it was run: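 Compound (2 μL of 0.1–10.0 mM) was mixed with 4 μL of 50 μM Aβ1-42 in PBS pH 7.4 containing 11% ethanol, 2 h at room temperature. Then 40 μM ThT in PBS/10% ethanol was added. Fluorescence was read with excitation 430 nm and emission 488 nm.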

[2] = Inhibition of gamma-secretase by fluorogenic substrate assay
How it was run: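 Membrane protein (10 μg/well) was incubated with 6 μM fluorogenic substrate and compound in reaction buffer, 100 μL final, at 37 C for 5 h. Fluorescence was read at excitation 355 nm and emission 440 nm. L685,458 was the reference inhibitor. Dose-response curves were fitted by nonlinear regression.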

[3] = Inhibition of amyloid beta (1 to 42) fibrillation after 27 days by AFM assay; details: in the assay text read “after 17 days” for “after 27 days”
How it was run: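 For fibril formation, 200 μM Aβ1-42 in water/DMSO was kept 17 days at 37 C. These fibrils were then incubated with compound (10 mM stock) or DMSO for 27 days at 37 C. Samples were diluted 5-fold in water, dried on mica and imaged by tapping-mode AFM.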

PC-12 [4] = assay: Neuroprotective activity against rat PC12 cells assessed as reversal of amyloid beta (1 to 42)-induced neuronal damage in at 3 uM after 48 hrs by MTT assay; assay type: functional
How it was run: (§1)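 Differentiated PC-12 cells (10 000/well) received compound diluted in Aβ1-42 solution (5% DMSO water stock), giving final 10 μM Aβ1-42 with 0–3 μM compound (0.01–3 μM; dose curve 0.003–3 μM), for 48 h. MTT absorbance at 570 nm was normalized to full-kill and media controls. 3 independent experiments × 3 replicates.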

[5] = Inhibition of amyloid beta (12-28) fibrillation assessed as increase in beta-turn conformational component at 3:1 compound to protein ratio by CD spectroscopy assay; details: concentration not given here
How it was run: (§2)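 HFIP-treated Aβ12-28 was dissolved in 50% TFE/water at 80 μM, with compound at 1:3 protein:compound. CD spectra were taken in a 0.1 cm path cuvette. Secondary-structure content (helix, β-sheet, turn) was obtained by spectral deconvolution.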

[6] = Inhibition of amyloid beta (12-28) fibrillation assessed as decrease in alpha-helix component at 3:1 compound to protein ratio by CD spectroscopy assay; details: concentration not given here
[7] = Inhibition of amyloid beta (1 to 42) fibrillation after 5 days at -80 degC by PICUP assay
How it was run: (§3)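 Aβ1-42 was HFIP-treated, sonicated 30 min, dried under nitrogen and redissolved in water. Photo-crosslinking used Ru(bpy)3Cl2 and APS (Aβ/Ru/APS 1/4/80) under a 150 W xenon lamp for 3 s, then quench, 95 C for 5 min and 15% tricine SDS-PAGE. Monomer/(dimer+tetramer) band pixels were compared.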

[8] = Inhibition of amyloid beta (12-28) fibrillation assessed as increase in beta-sheet conformation at 3:1 compound to protein ratio by CD spectroscopy assay; details: concentration not given here; how it was run: as §2
[9] = Inhibition of amyloid beta (1 to 42) fibrillation after 5 days at 37 degC by PICUP assay; how it was run: as §3
PC-12 [10] = assay: Neuroprotective activity against rat PC12 cells assessed as reversal of amyloid beta (1 to 42)-induced neuronal damage after 48 hrs by MTT assay; assay type: functional, cell-based; how it was run: as §1
PC-12 [11] = assay: Cytotoxicity against rat PC12 cells at 1 uM by MTT assay; assay type: cell-based; details: pc-12, 1 µM
How it was run: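 Differentiated PC-12 cells in DMEM with 10% heat-inactivated FBS and 2 mM L-glutamine, 37 C, 5% CO2. Plated at 10 000 cells/well and treated 24 h later with compound diluted in medium (0.1 nM to 100 μM) for 48 h. MTT read at 570 nm. Viability scaled between media and 5 μM staurosporine controls. At least 3 independent experiments × 3 replicates.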

PC-12 [12] = assay: Neuroprotective activity against rat PC12 cells assessed as reversal of amyloid beta (1 to 42)-induced neuronal damage in at 1 uM after 48 hrs by MTT assay; assay type: functional; how it was run: as §1

SMILES	IC50 [1]	IC50 ([1]; read-out: IC50)	further results
Cc1cc(C(C)(C)c2ccc(OCC(O)CN3CCOCC3)c(C)c2)ccc1OCC(O)CN1CCOCC1 (stereo not drawn)	Not Active		
CN1CCN(CC(O)COc2c(Br)cc(C(c3cc(Br)c(OCC(O)CN4CCN(C)CC4)c(Br)c3)(C(F)(F)F)C(F)(F)F)cc2Br)CC1 (stereo not drawn)		24 µM	
Cc1cc(C2(c3cc(C)c(OCC(O)CN4CCOCC4)c(C)c3)CCCC2)cc(C)c1OCC(O)CN1CCOCC1 (stereo not drawn)	Not Active		
OC(COc1c(Br)cc(C(c2cc(Br)c(OCC(O)CN3CCOCC3)c(Br)c2)(C(F)(F)F)C(F)(F)F)cc1Br)CN1CCOCC1 (stereo not drawn)	Not Active		
Cc1cc(C2(c3cc(C)c(OCC(O)CN4CCOCC4)c(C)c3)CCCCC2)cc(C)c1OCC(O)CN1CCOCC1 (stereo not drawn)	Not Active		
CCCCN(CCCC)CC(O)COc1c(Br)cc(C(C)(C)c2cc(Br)c(OCC(O)CN(CCCC)CCCC)c(Br)c2)cc1Br (stereo not drawn)		0.27 µM	
OC(COc1ccc(C(c2ccc(OCC(O)CN3CCOCC3)cc2)(C(F)(F)F)C(F)(F)F)cc1)CN1CCOCC1 (stereo not drawn)	Not Active		
Cc1cc(C2(c3cc(C)c(OCC(O)CN4CCN(C)CC4)c(C)c3)CCCCC2)cc(C)c1OCC(O)CN1CCN(C)CC1 (stereo not drawn)		70 µM	
Cc1cc(C2(c3cc(C)c(OCC(O)CN4CCN(C)CC4)c(C)c3)CCCC2)cc(C)c1OCC(O)CN1CCN(C)CC1 (stereo not drawn)		56 µM	
CC(C)(C)c1ccc(NCC(O)COc2c(Br)cc(C(C)(C)c3cc(Br)c(OCC(O)CNc4ccc(C(C)(C)C)cc4)c(Br)c3)cc2Br)cc1 (stereo not drawn)	Not Active		
CC(C)(c1cc(Br)c(OCC(O)CN2CCOCC2)c(Br)c1)c1cc(Br)c(OCC(O)CN2CCOCC2)c(Br)c1 (stereo not drawn)		26 µM	
CN1CCN(CC(O)COc2c(Br)cc(C3(c4cc(Br)c(OCC(O)CN5CCN(C)CC5)c(Br)c4)CCCC3)cc2Br)CC1 (stereo not drawn)		24 µM	
Cc1cc(C2(c3cc(C)c(OCC(O)CN4CCOCC4)c(C)c3)CCCCCC2)cc(C)c1OCC(O)CN1CCOCC1 (stereo not drawn)	Not Active		
CN1CCN(CC(O)COc2ccc(C(c3ccc(OCC(O)CN4CCN(C)CC4)cc3)(C(F)(F)F)C(F)(F)F)cc2)CC1 (stereo not drawn)		380 µM	
Cc1cc(C(C)(C)c2cc(C)c(OCC(O)CN3CCCC3)c(C)c2)cc(C)c1OCC(O)CN1CCCC1 (stereo not drawn)		11 µM	
Cc1cc(C)cc(NCC(O)COc2c(C)cc(C(C)(C)c3cc(C)c(OCC(O)CNc4cc(C)cc(C)c4)c(C)c3)cc2C)c1 (stereo not drawn)	Not Active		
Cc1cc(C(C)(C)c2cc(C)c(OCC(O)CN3CC(C)CC(C)C3)c(C)c2)cc(C)c1OCC(O)CN1CC(C)CC(C)C1 (stereo not drawn)		8.9 µM	
Cc1cc(C(C)(C)c2cc(C)c(OCC(O)CN3CCCCC3)c(C)c2)cc(C)c1OCC(O)CN1CCCCC1 (stereo not drawn)		43 µM	
OC(COc1c(Br)cc(C2(c3cc(Br)c(OCC(O)CN4CCOCC4)c(Br)c3)CCCC2)cc1Br)CN1CCOCC1 (stereo not drawn)	Not Active		
Cc1cc(C(C)(C)c2cc(C)c(OCC(O)CN3CCC4(CC3)OCCO4)c(C)c2)cc(C)c1OCC(O)CN1CCC2(CC1)OCCO2 (stereo not drawn)		20 µM	
CC(C)(c1ccc(OCC(O)CN2CCOCC2)cc1)c1ccc(OCC(O)CN2CCOCC2)cc1 (stereo not drawn)	Not Active		
Cc1cc(C(C)(C)c2cc(C)c(OCC(O)CN3CCN(Cc4ccccc4)CC3)c(C)c2)cc(C)c1OCC(O)CN1CCN(Cc2ccccc2)CC1 (stereo not drawn)		6.2 µM	

Now from value to compound, other results behind:

IC50 [1]	IC50 ([1]; read-out: IC50)	SMILES	further results
	0.4 µM	Cc1cc(C(C)(C)c2cc(C)c(OCC(O)CN3CCN(C(=O)OC(C)(C)C)CC3)c(C)c2)cc(C)c1OCC(O)CN1CCN(C(=O)OC(C)(C)C)CC1 (stereo not drawn)	IC50 [2]: 1.82 µM
Not Active		Cc1cc(C(C)(C)c2cc(C)c(OCC(O)CN3CCN(C)CC3)c(C)c2)cc(C)c1OCC(O)CN1CCN(C)CC1 (stereo not drawn)	
	4.7 µM	CC(C)(c1cc(Br)c(OCC(O)CN2CCC3(CC2)OCCO3)c(Br)c1)c1cc(Br)c(OCC(O)CN2CCC3(CC2)OCCO3)c(Br)c1 (stereo not drawn)	
Not Active		CN1CCN(CC(O)COc2ccc(C(C)(C)c3ccc(OCC(O)CN4CCN(C)CC4)cc3)cc2)CC1 (stereo not drawn)	
Not Active		Cc1cc(C(C)(C)c2cc(C)c(OCC(O)CN3CCOCC3)c(C)c2)cc(C)c1OCC(O)CN1CCOCC1 (stereo not drawn)	
	25 µM	CC(c1cc(Br)c(OCC(O)CN2CCN(C)CC2)c(Br)c1)c1cc(Br)c(OCC(O)CN2CCN(C)CC2)c(Br)c1 (stereo not drawn)	
	13 µM	CN1CCN(CC(O)COc2ccc(C3(c4ccc(OCC(O)CN5CCN(C)CC5)c(Br)c4)CCCCC3)cc2Br)CC1 (stereo not drawn)	
	6.2 µM	Cc1cc(C(C)(C)c2cc(C)c(OCC(O)CN3CCCCCC3)c(C)c2)cc(C)c1OCC(O)CN1CCCCCC1 (stereo not drawn)	
	32 µM	Cc1cc(C2(c3cc(C)c(OCC(O)CN4CCN(C)CC4)c(C)c3)CCCCCC2)cc(C)c1OCC(O)CN1CCN(C)CC1 (stereo not drawn)	
Not Active		Cc1cc(C(C)(C)c2cc(C)c(OCC(O)CNc3ccc(C(C)(C)C)cc3)c(C)c2)cc(C)c1OCC(O)CNc1ccc(C(C)(C)C)cc1 (stereo not drawn)	
	23 µM	CN1CCN(CC(O)COc2c(Br)cc(C(C)(C)c3cc(Br)c(OCC(O)CN4CCN(C)CC4)c(Br)c3)cc2Br)CC1 (stereo not drawn)	
	4.8 µM	CC1CC(C)CN(CC(O)COc2c(Br)cc(C(C)(C)c3cc(Br)c(OCC(O)CN4CC(C)CC(C)C4)c(Br)c3)cc2Br)C1 (stereo not drawn)	IC50 [2]: 5.57 µM; inhibition [3]: Active; Activity (PC-12 [4]): 104.2%; inhibition [5]: 13.7%; inhibition [6]: 40.4%; inhibition [7]: Active; inhibition [8]: 17.4%; inhibition [9]: Active; Activity (PC-12 [10]): Dose-dependent effect; IC50 (PC-12 [10]; PC-12, 48 h): 0.8 µM; Activity (PC-12 [11]): Non-toxic; Activity (PC-12 [12]): 96.6%
	110 µM	CC(C)(c1ccc(OCC(O)CN2CCCCC2)cc1)c1ccc(OCC(O)CN2CCCCC2)cc1 (stereo not drawn)	
